Source: PubChem
Hits are enriched below; roughly 2.3% of the tested compounds scored in any of these assays.
ROMK primary: ROMK potassium channel modulators, primary screen, cell-based, thallium flux, MLSMR library | Tet-inducible ROMK, thallium flux fluorescence; actives lie on both sides | ATP-sensitive inward rectifier potassium channel 1 (Homo sapiens), P48048 | AID 1918, 2009 | B-score at 10 µM | actives 2% (n = 130,000);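 active = signal ratio slope over the read window, or its plate-corrected B-score, at least 3 SD from the plate mean, either direction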;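 note: B-score of the F/F0 ratio slope over 7 to 12 s after thallium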
SDO1 yeast rescue: growth rescue of sdo1-depleted yeast, primary screen, S. cerevisiae, bone marrow failure model; actives 0.21% (n = 140,000); S. cerevisiae sdo1-depleted JHY4D growth rescue, OD600 30 h; stronger effect = higher value; pdr5 snq2 efflux-pump mutant strain; z-score at 10 µM;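 active = z-score above 3 at both the 24 hr and the 30 hr optical density reads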;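 note: z-score against mean and SD of all compound wells on the same plate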
ABCB1 block: ABCB1 efflux pump inhibitors, primary screen, cell-based, multiplex, flow cytometry, ABCG2 counter-screen; ATP-dependent translocase ABCB1 (Homo sapiens), P08183; CCRF-Adr cells, JC-1 efflux; inhibition, % at 6.6 µM; actives 0.067% (n = 190,000); in the data active = inhibition above about 40%;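 note: 0% = vehicle and 100% = reference inhibitor; higher value means more JC-1 retained so stronger ABCB1 efflux block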
Insulin prom up: insulin promoter activators in MIN6 cells, imaging, high-content screening, mouse beta cells | AID 1625, 2009 | z-score at 5 µM | actives 0.3% (n = 190,000) | MIN6 insulin promoter-GFP reporter; stronger effect = higher value;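 active = z-score above 3 at 5 µM with at least 500 cells counted in the well; inconclusive = wells under 500 cells, flagged as cytotoxic or low count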
Autophagy HCS: autophagy modulators in MEF cells, primary screen, imaging, high-content, MEF GFP-LC3; MEF GFP-LC3 puncta imaging; test concentration mostly 10 µM; calls only at 10 µM (by protocol); actives 0.98% (n = 190,000);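 active = percentage of spot-positive cells more than 3 SD above its plate mean, without a fluorescence outlier flag or 80% toxicity; inconclusive = no clear call, values can overlap the other calls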;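 note: spot-positive cell cutoff set from DMSO-treated cells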
ABCG2 block: ABCG2 efflux pump inhibitors, primary screen, multiplex with ABCB1, IgMXP3 cells, flow cytometry | JC-1 efflux | actives 0.1% (n = 190,000) | Broad substrate specificity ATP-binding cassette transporter ABCG2 (Homo sapiens), Q9UNQ0 | inhibition, % at 6.6 µM;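 active = inhibition above 80%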;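 note: 0% = DMSO and 100% = nicardipine control wells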
Target sequence (Q9UNQ0 whole entry, looked up): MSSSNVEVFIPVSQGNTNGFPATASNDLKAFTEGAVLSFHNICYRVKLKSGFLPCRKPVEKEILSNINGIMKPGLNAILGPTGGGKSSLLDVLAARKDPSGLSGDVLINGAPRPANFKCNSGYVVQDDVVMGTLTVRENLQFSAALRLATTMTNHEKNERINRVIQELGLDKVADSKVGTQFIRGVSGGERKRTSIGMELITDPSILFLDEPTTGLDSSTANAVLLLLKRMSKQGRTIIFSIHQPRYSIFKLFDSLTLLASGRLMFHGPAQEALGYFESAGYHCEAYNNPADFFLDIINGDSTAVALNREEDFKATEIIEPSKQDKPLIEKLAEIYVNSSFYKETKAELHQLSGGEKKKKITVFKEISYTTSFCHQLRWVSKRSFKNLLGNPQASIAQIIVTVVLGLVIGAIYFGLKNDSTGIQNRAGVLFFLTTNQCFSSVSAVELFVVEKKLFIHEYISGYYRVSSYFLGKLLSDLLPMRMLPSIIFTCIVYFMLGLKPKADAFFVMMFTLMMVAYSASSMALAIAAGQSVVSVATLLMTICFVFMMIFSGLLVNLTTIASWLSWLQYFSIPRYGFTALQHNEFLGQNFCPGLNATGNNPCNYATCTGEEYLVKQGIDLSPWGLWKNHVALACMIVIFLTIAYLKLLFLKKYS
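Test system: IgMXP3 cells (ABCG2) mixed with DDAO far-red-labelled CCRF-Adr cells (ABCB1). Reagent: JC-1 transporter substrate. Compound dosing: single test compound dose, 6.6 µM final. Times: 10 min compound exposure, 25 °C. Detection: flow cytometry of retained JC-1 fluorescence. Read-out basis: efflux inhibition in percent versus controls. Controls: nicardipine and DMSO wells.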
* marks the source's active call; other numbers are inactive results; i = inactive; ? = inconclusive; / = no result given; + = active, no number.

SMILES | ROMK primary | SDO1 yeast rescue | ABCB1 block | Insulin prom up | Autophagy HCS | ABCG2 block
O=C(Nc1ccccc1O)c1csc2c1CCCC2 | -0.18 | / | 0 | / | i | 2
O=C(COC(=O)c1cc(S(=O)(=O)N2CCOCC2)ccc1O)NCC1CCCO1 (stereo not drawn) | 0.049 | 0.52 | 0 | 3.8* | i | 0
C=CCNC(=O)c1scc2c1CCCC2 | -0.39 | 1 | 0 | 0.14 | i | 2
CN(C)S(=O)(=O)c1ccc2nnn(O)c2c1 | 1.7 | / | 0 | 0.43 | i | 2
O=C(CSc1nc2sc3c(c2c(=O)n1-c1ccccc1)CCCC3)NCc1ccco1 | / | -0.24 | 2 | / | / | 5
CC(C)CN(Cc1cc(=O)oc2cc3c(cc12)CCCC3)CC(C)C | / | / | / | -0.1 | / | /
COc1ccc(-c2cn3c(C)c(C(=O)Nc4ccncc4)sc3n2)cc1 | / | -1.9 | 1 | 1.3 | i | 1
O=C(NC(=S)N1CCN(Cc2ccc3c(c2)OCO3)CC1)c1cccc(Br)c1 | 4.9* | -0.78 | 0 | / | i | -4
Cc1cc(/C=N/NC(=O)c2ccncc2)c(C)n1-c1ccccc1 | 0.82 | 1.7 | 1 | -0.25 | i | 20
O=C(O)c1ccc(Nc2nc(-c3ccccc3)c3ccccc3n2)cc1 | -0.6 | / | -1 | 0.59 | + | 0
CC(=O)Nc1cc(OC(C)=O)c2nonc2c1OC(C)=O | -4.2* | / | / | -0.18 | i | /
Cn1c(=O)n(C)c2cc(NC(=O)COc3ccc(Cl)cc3)ccc21 | 0.48 | / | 0 | 3* | i | 9
O=c1[nH]c2ccc([N+](=O)[O-])cc2nc1/C=C(\O)c1ccccc1 | / | / | / | -0.33 | / | /
O=[N+]([O-])c1ccc(N/N=C/c2sc(N3CCOCC3)nc2-c2ccccc2)c(S(=O)(=O)Nc2ccc(Cl)cc2)c1 | -0.1 | / | 20 | ? | + | 5
CC(/C=N\NC(=O)CN1CCN(S(=O)(=O)c2ccc(C)cc2)CC1)=C\c1ccccc1 | / | -0.58 | 2 | 0.43 | i | 14
CCn1c(SCC(=O)N2CCCc3ccccc32)nc2cccnc21 | 3.1* | -0.29 | 1 | -0.69 | i | 6
C=CCNCCCCOc1ccc(OCc2ccccc2)cc1 | -1.6 | / | 1 | -0.45 | + | 1
Cc1c(C(=O)N2CCCCC2)nn(-c2ccc(Cl)cc2)c(=O)c1C#N | 0.76 | / | 0 | -0.05 | i | 0
O=C(/C=C/c1ccccc1)c1ccc2c(c1)OCO2 | 0.046 | / | / | 0.21 | / | /
Cc1ccc2nc(COc3ccc(Cl)cc3)cc(=O)n2c1 | -0.71 | / | 1 | -0.02 | i | 6
COc1cccc(C2=NOC(C(=O)Nc3cccnc3)C2)c1 (stereo not drawn) | / | -0.11 | 0 | -1.1 | i | 0
COc1ccc(Cl)cc1NC(=O)c1c(-c2ccccc2)noc1C | 0.37 | -0.48 | 0 | 18* | i | 17
O=C(CSc1nc(-c2ccco2)cc(C(F)(F)F)n1)NCCCN1CCOCC1 | 0.43 | / | 0 | 0.22 | i | 1
O=[N+]([O-])c1cccc(S(=O)(=O)[N-]c2nc3ccccc3nc2-n2cc[n+](Cc3ccccc3)c2)c1 | / | / | / | 0.17 | / | /
CCOC(=O)CSc1nc2sc3c(c2c(=O)n1C1CCCCC1)CCN(C)C3 | -3.5* | -0.37 | 1 | 0.18 | i | 4
SMILES | ROMK primary | SDO1 yeast rescue | ABCB1 block | Insulin prom up | Autophagy HCS | ABCG2 block
CCN(C(=O)CSc1nc2cc(C(=O)OC)ccc2c(=O)n1Cc1ccco1)c1cccc(C)c1 | -1.1 | -0.99 | 11 | 4.5* | i | 12
COC(=O)Nc1ccc(S(=O)(=O)N2CCCC(C(=O)N3CCCCCC3)C2)cc1 (stereo not drawn) | -0.1 | / | 1 | -0.62 | + | 2
O=C(O)c1csc(N/N=C/c2ccc(Br)cc2)n1 | 1.4 | / | 0 | / | + | 1
Cc1ccc(NC(=O)Cn2nnc(-c3ccccc3NC(=O)c3cccs3)n2)cc1 | 1.5 | -1.7 | 1 | 0.1 | + | 4
O=C(CSc1nnc(Cc2ccccc2)o1)NC1CC2CCC1C2 (stereo not drawn) | 0.36 | -0.28 | 1 | / | i | 6
Cc1ccc2nsnc2c1NC(=O)COc1ccccc1 | 0.015 | / | 0 | -0.06 | i | 4
Cc1ccc(S(=O)(=O)c2cc3ccccc3oc2=Nc2ccc3c(c2)OCO3)cc1 | / | -0.78 | 1 | -2.3 | + | 4
Cc1ccccc1C(=O)NNC(=S)NC(=O)c1ccc(Cl)cc1Cl | 4.9* | -0.46 | 0 | 0.15 | i | 0
COc1ccccc1CNCC(=O)N1CC(=O)Nc2ccccc21 | 0.026 | / | 1 | -0.22 | i | 6
CC(C)(C)c1ccc(C(=O)Nc2cccc([N+](=O)[O-])c2)cc1 | 0.46 | -0.89 | 11 | -1.2 | i | 116*
Cc1cc(C)c(S(=O)(=O)N2CCN(c3ccc([N+](=O)[O-])c(NCC4CCCO4)c3)CC2)c(C)c1 (stereo not drawn) | / | 0.85 | 1 | -2.3 | i | 2
CCC(C)(C)n1nnnc1C(c1cc2cc(C)cc(C)c2[nH]c1=O)N1CCN(Cc2ccc3c(c2)OCO3)CC1 (stereo not drawn) | -2.3 | 1.1 | 1 | / | + | 1
CCN1C(=O)/C(=C/C=C2/Sc3ccccc3N2CCO)SC1=S | / | / | -2 | 1.4 | i | -10
O=C(COc1ccc(-c2nnc(N3CCCCC3)c3ccccc23)cc1)N1CCCCC1 | -3.2* | -0.74 | 3 | / | i | 34
CC1=C(C#N)C(=O)N(C2CCS(=O)(=O)C2)C(=O)/C1=C\c1ccco1 (stereo not drawn) | -2.9* | / | / | -0.06 | / | /
C/C(=N\NC(=S)NC1CCCCC1)c1ccc(C#N)cc1 | / | -0.8 | 0 | -0.77 | + | 5
CCN1CCN(CCCN(Cc2ccco2)C(=S)Nc2cccc(Cl)c2C)CC1 | -0.46 | / | 2 | -0.43 | + | 2
CC1=NN(c2ccc(C)cc2)C(=O)/C1=C\C=C\c1ccccc1 | 0.55 | -0.54 | -1 | 0.29 | i | -7
O=C1/C(=C/c2ccccc2)NC(=S)N1C(c1ccccc1)c1ccccc1 | 0.39 | 0.26 | 0 | / | + | 1
CC(=O)Nc1ccc(C(=O)OCC(=O)c2ccc(C)c([N+](=O)[O-])c2)cc1 | / | 0.21 | 1 | 0.18 | i | 7
Cc1ccnc(SCC(=O)c2cc3ccccc3o2)n1 | 0.15 | / | 0 | -0.15 | i | 6
COc1ccccc1N=c1oc2c(OC)cccc2cc1C(=O)NCc1ccco1 | -0.71 | 1.2 | 0 | -1.6 | i | 1
COc1ccc2nc(N/C(N)=N/C(=S)Nc3c(C)cccc3C)nc(C)c2c1 | 0.83 | / | 1 | -0.21 | + | 4
